Results published in ChEMBL document CHEMBL3112519, “Degrasyn-like symmetrical compounds: possible therapeutic agents for multiple myeloma (MM-I)” (Bioorg Med Chem, 2014).
Active and inactive are the calls of the source. The calls are words filed in the database; no cut-off is given here.

What was measured:
[1] = Cytotoxicity against human MM1S cells after 72 hrs by MTT assay; format: functional, cell-based; conditions: MM1.S
Summary of the method: (§1)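 Cells were grown in RPMI 1640 with 10% heat-inactivated FBS and 2 mM glutamine. Non-adherent cells were seeded at 20,000 per well and adherent cells at 5,000. Compounds were serially diluted in medium from a final top concentration of 10 μM (DMSO ≤0.1%), with vehicle controls, and incubated at 37 °C for 72 h. MTT was added for 2 h, then SDS/DMF lysis (pH 4.7) for 6 h, and OD570 was read. IC50 was taken from the concentration range.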

[2] = Cytotoxicity against human MM1S cells at 10 uM after 72 hrs by MTT assay; format: functional; conditions: MM1.S
Summary of the method: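 MM1.S cells were grown in RPMI 1640 with 10% heat-inactivated FBS and 2 mM glutamine and plated at 20,000 cells per well. They were exposed to a single 10 μM final concentration (DMSO ≤0.1%) or vehicle for 72 h at 37 °C. MTT was added for 2 h, followed by SDS/DMF lysis for 6 h and OD570 reading. Percent growth inhibition was calculated against vehicle.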

[3] = biological target: T1, Ubiquitin carboxyl-terminal hydrolase 9X (Homo sapiens, UniProt Q93008); experiment: Inhibition of Usp9x in human Z138 cells using HA-Ub vinyl-sulfone as substrate at 1.25 to 5 uM after 4 hrs by immunoblotting analysis; format: cell-based
[4] = biological target: T1, Ubiquitin carboxyl-terminal hydrolase 9X; experiment: Inhibition of human recombinant N-terminal His6-Smt3-fusion-tagged Usp9x catalytic domain expressed in Escherichia coli using Ub-AMC as substrate incubated for 30 mins prior to substrate addition by fluorescence assay
[5] = Cytotoxicity against human Mino cells after 72 hrs by MTT assay; format: functional, cell-based; summary of the method: as §1
[6] = test system: K562; experiment: Cytotoxicity against human K562 cells after 72 hrs by MTT assay; format: functional, cell-based; conditions: K562, 72 h; summary of the method: as §1
[7] = test system: A-375; experiment: Cytotoxicity against human A375 cells after 72 hrs by MTT assay; format: functional, cell-based; conditions: A-375, 72 h; summary of the method: as §1
[8] = biological target: Tyrosine-protein kinase JAK2 (Homo sapiens) (UniProt O60674); experiment: Inhibition of human JAK2 kinase at 10000 nM
[9] = biological target: Mast/stem cell growth factor receptor Kit (Homo sapiens) (UniProt P10721); experiment: Inhibition of human c-kit kinase at 10000 nM
[10] = organism: Homo sapiens; experiment: Inhibition of human Bcr-Abl kinase at 10000 nM

T1 sequence (Q93008 whole entry, the tested form may be a part): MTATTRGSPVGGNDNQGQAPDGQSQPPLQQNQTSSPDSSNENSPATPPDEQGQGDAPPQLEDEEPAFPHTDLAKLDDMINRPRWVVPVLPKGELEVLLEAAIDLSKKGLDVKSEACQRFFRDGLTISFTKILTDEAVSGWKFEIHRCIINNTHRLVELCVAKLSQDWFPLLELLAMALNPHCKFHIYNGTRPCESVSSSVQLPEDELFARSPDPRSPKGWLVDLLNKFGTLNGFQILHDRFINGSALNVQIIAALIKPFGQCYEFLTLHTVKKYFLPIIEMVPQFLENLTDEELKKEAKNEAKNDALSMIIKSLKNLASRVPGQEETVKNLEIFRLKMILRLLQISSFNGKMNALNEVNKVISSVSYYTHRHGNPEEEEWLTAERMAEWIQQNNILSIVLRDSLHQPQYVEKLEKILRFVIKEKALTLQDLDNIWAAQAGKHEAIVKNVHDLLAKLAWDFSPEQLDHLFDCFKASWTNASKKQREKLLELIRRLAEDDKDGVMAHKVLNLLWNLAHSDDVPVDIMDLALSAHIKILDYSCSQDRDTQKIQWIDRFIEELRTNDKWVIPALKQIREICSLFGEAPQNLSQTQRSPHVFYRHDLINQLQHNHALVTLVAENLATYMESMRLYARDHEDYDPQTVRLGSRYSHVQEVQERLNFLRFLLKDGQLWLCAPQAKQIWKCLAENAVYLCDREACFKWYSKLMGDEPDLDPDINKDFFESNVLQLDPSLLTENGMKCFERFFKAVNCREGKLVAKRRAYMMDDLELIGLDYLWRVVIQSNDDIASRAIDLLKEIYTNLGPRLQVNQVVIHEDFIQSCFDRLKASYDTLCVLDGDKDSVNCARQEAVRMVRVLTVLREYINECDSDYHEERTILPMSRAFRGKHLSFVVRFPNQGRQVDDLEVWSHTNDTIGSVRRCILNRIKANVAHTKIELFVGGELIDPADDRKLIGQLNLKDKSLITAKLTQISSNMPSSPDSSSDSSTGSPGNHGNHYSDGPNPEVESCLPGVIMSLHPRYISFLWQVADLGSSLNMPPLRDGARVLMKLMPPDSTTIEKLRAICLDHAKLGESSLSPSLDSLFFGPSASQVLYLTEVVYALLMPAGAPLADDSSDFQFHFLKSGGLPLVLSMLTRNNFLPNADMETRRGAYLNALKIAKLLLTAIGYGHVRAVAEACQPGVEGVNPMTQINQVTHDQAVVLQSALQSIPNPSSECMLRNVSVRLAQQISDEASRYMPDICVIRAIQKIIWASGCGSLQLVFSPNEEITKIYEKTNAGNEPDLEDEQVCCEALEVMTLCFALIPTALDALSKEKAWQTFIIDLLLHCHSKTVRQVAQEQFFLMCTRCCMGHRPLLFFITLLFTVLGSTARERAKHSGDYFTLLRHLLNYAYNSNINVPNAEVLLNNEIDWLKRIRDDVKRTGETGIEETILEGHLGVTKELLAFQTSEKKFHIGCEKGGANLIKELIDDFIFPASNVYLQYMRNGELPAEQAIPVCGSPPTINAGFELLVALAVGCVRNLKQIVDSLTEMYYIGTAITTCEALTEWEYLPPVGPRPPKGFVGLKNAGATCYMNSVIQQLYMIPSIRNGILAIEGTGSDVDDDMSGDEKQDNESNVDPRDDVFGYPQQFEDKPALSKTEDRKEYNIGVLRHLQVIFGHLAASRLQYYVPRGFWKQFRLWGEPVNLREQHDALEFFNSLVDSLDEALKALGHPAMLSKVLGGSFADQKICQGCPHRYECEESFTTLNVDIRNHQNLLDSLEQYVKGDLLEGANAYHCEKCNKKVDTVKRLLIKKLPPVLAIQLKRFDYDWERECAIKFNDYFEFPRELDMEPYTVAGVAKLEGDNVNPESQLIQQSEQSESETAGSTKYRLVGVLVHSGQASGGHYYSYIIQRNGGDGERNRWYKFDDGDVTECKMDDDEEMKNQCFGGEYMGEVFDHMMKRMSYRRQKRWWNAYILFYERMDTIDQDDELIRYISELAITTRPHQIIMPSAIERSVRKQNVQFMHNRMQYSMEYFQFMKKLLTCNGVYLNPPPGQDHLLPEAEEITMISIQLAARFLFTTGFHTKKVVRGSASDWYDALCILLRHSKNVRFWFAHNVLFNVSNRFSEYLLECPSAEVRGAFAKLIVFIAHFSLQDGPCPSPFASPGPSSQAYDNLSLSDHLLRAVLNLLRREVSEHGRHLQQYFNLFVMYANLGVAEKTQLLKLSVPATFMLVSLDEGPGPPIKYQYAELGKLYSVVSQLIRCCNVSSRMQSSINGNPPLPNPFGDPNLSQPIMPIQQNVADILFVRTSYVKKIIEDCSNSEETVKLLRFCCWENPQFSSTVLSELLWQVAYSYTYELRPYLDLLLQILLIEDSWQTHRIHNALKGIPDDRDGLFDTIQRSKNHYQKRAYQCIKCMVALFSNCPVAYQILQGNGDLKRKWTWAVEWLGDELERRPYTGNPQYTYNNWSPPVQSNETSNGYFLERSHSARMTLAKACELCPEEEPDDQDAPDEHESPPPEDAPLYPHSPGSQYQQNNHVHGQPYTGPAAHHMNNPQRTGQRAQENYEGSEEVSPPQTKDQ
Chain of Mast/stem cell growth factor receptor Kit (Homo sapiens) (P10721 whole entry): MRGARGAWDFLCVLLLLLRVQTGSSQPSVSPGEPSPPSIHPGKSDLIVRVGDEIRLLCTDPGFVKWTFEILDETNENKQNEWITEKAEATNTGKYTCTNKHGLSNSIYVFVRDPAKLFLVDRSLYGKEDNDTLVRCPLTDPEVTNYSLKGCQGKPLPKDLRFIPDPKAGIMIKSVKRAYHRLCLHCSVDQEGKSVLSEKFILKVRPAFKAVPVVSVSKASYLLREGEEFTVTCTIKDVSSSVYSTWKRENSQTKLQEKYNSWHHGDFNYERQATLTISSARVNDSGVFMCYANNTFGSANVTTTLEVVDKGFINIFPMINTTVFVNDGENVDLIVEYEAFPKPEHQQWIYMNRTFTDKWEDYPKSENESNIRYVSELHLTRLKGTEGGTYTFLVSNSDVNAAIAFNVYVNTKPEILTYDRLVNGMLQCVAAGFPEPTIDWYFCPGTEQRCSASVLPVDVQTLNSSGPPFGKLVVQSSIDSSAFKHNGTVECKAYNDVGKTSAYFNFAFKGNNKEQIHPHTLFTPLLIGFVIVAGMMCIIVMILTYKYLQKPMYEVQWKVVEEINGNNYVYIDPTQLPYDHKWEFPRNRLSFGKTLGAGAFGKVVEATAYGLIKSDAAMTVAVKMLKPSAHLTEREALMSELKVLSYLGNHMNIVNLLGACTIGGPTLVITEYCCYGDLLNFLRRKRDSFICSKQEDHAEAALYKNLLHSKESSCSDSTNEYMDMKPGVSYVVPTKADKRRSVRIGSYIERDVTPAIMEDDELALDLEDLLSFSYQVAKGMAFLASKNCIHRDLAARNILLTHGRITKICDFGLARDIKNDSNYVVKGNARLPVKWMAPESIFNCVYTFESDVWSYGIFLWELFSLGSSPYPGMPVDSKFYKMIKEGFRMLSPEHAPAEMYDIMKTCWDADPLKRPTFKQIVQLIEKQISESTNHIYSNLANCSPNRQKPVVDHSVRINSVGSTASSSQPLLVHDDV
Chain of Tyrosine-protein kinase JAK2 (Homo sapiens) (O60674 whole entry): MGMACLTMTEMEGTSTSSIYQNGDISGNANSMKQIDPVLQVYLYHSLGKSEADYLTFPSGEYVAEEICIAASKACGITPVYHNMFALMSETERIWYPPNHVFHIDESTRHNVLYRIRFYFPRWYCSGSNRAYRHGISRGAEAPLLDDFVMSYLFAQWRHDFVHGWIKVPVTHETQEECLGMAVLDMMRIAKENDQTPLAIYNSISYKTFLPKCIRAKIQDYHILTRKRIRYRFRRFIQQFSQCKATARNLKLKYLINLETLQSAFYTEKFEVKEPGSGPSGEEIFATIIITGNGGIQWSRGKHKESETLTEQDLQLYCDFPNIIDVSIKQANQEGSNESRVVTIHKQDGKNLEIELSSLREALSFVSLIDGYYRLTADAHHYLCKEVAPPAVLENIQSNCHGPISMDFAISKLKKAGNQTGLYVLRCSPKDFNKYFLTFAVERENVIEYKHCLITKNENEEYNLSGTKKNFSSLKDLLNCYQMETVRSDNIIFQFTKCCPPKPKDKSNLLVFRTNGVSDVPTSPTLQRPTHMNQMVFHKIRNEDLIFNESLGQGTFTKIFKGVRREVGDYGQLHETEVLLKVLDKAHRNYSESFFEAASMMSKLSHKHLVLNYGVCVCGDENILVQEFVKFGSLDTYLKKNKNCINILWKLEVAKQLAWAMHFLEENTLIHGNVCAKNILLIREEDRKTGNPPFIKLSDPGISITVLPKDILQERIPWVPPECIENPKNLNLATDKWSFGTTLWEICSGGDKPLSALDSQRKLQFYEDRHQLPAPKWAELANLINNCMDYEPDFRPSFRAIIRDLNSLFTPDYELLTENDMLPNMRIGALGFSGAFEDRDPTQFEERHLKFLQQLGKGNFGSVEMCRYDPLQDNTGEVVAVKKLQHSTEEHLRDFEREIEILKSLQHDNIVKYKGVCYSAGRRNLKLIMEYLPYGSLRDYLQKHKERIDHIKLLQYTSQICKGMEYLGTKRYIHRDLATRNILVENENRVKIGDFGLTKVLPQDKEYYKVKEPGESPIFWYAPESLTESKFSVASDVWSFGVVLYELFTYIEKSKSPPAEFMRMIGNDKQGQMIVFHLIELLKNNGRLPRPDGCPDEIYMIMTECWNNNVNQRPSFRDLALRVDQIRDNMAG

N#C/C(=C/c1ccc(-c2cccs2)s1)C(=O)NCc1cccc(CNC(=O)/C(C#N)=C\c2ccc(-c3cccs3)s2)c1
IC50 [1]: > 5000 nM

COC(=O)c1ccc(/C=C(\C#N)C(=O)N[C@@H](C)c2ccccc2)cc1
inhibition at 10 µM [2]: 67%

C[C@H](NC(=O)/C(C#N)=C/c1cccnc1)c1ccccc1
inhibition at 10 µM [2]: 44%

N#C/C(=C/c1ccc([N+](=O)[O-])c(O)c1)C(=O)NCc1cccc(CNC(=O)/C(C#N)=C\c2ccc([N+](=O)[O-])c(O)c2)c1
IC50 [1]: 700 nM

N#C/C(=C/c1ccc(O)c(Br)c1)C(=O)NCc1cccc(CNC(=O)/C(C#N)=C\c2ccc(O)c(Br)c2)c1
IC50 [1]: > 10000 nM

COc1ccc(/C=C(/C#N)C(=O)NCc2cccc(CNC(=O)/C(C#N)=C\c3ccc(OC)c(OC)c3)c2)cc1OC
IC50 [1]: 2000 nM

C[C@H](NC(=O)/C(C#N)=C/c1cc(/C=C(\C#N)C(=O)N[C@@H](C)c2ccccc2)cc(/C=C(\C#N)C(=O)N[C@@H](C)c2ccccc2)c1)c1ccccc1
IC50 [1]: 700 nM

COc1ccc([C@H](C)NC(=O)/C(C#N)=C/c2cccc(/C=C(\C#N)C(=O)N[C@@H](C)c3ccc(OC)cc3)c2)cc1
IC50 [1]: 1000 nM

COc1ccc(C(CC2CC2)NC(=O)/C(C#N)=C/c2cccc(/C=C(\C#N)C(=O)NC(CC3CC3)c3ccc(OC)cc3)c2)cc1 (racemic)
IC50 [1]: 1200 nM

N#C/C(=C/c1c[nH]c2ccccc12)C(=O)NCc1cccc(CNC(=O)/C(C#N)=C\c2c[nH]c3ccccc23)c1
IC50 [1]: > 5000 nM

CCC[C@H](NC(=O)/C(C#N)=C/c1cccc(Br)n1)c1ccccc1
inhibition [3]: Active | IC50 [4]: 5900 nM | IC50 [5]: 800 nM | IC50 [6]: 2400 nM | IC50 [7]: 1700 nM | IC50 [1]: 1200 nM | inhibition at 10 µM [2]: 97%

CC[C@H](NC(=O)/C(C#N)=C/c1cccc(/C=C(\C#N)C(=O)N[C@@H](CC)c2ccccc2)c1)c1ccccc1
IC50 [1]: 800 nM

C[C@H](NC(=O)/C(C#N)=C/c1cccc(/C=C(\C#N)C(=O)N[C@@H](C)c2ccccc2)n1)c1ccccc1
IC50 [1]: 1280 nM

Cc1ccc(Cl)c(C=C(C#N)C(=O)NCc2cccc(CNC(=O)C(C#N)=Cc3c(Cl)ccc(C)c3F)c2)c1F
IC50 [1]: 600 nM

C[C@H](NC(=O)/C(C#N)=C/c1ccc(C(F)(F)F)cc1)c1ccccc1
inhibition at 10 µM [2]: 63%

N#C/C(=C/c1cc(-c2ccccc2)cs1)C(=O)NCc1cccc(CNC(=O)/C(C#N)=C\c2cc(-c3ccccc3)cs2)c1
IC50 [1]: > 5000 nM

CC(C)c1ccc(/C=C(\C#N)C(=O)NCc2ccc(Cl)cc2)cc1
inhibition at 10 µM [2]: 21%

N#C/C(=C\c1ccc(/C=C(\C#N)C(=O)N[C@@H](CO)c2ccccc2)cc1)C(=O)N[C@@H](CO)c1ccccc1
IC50 [1]: 2000 nM

C[C@H](NC(=O)/C(C#N)=C/c1cccs1)c1ccccc1
inhibition at 10 µM [2]: 14%

CCC[C@H](NC(=O)/C(C#N)=C/c1cccc(/C=C(\C#N)C(=O)N[C@@H](CCC)c2ccccc2)n1)c1ccccc1
IC50 [1]: 1200 nM

C[C@H](NC(=O)/C(C#N)=C/c1ccc(/C=C(\C#N)C(=O)N[C@@H](C)c2ccccc2)cc1)c1ccccc1
IC50 [1]: > 5000 nM

N#C/C(=C\c1cccc(/C=C(\C#N)C(=O)N[C@@H](CO)c2ccccc2)c1)C(=O)N[C@@H](CO)c1ccccc1
IC50 [1]: > 2000 nM

N#C/C(=C\c1cccc(/C=C(\C#N)C(=O)N[C@@H](CO)c2ccccc2)n1)C(=O)N[C@@H](CO)c1ccccc1
IC50 [1]: > 2000 nM

CCCCCCOc1ccc(/C=C(/C#N)C(=O)NCc2cccc(CNC(=O)/C(C#N)=C\c3ccc(OCCCCCC)cc3)c2)cc1
IC50 [1]: 5000 nM

COc1cccc(/C=C(/C#N)C(=O)NCc2cccc(CNC(=O)/C(C#N)=C\c3cccc(OC)n3)c2)n1
IC50 [1]: > 5000 nM

N#C/C(=C/c1cc(Cl)c(Cl)cn1)C(=O)NCc1cccc(CNC(=O)/C(C#N)=C\c2cc(Cl)c(Cl)cn2)c1
IC50 [1]: 1250 nM

N#C/C(=C/c1cnc[nH]1)C(=O)NCc1cccc(CNC(=O)/C(C#N)=C\c2cnc[nH]2)c1
IC50 [1]: > 5000 nM

N#C/C(=C\c1cccc(/C=C(\C#N)C(=O)N[C@@H](Cc2ccccc2)c2ccccc2)c1)C(=O)N[C@@H](Cc1ccccc1)c1ccccc1
IC50 [1]: 620 nM

N#C/C(=C\C=C\c1ccc(O)c(O)c1)C(=O)NCc1cccc(CNC(=O)/C(C#N)=C/C=C/c2ccc(O)c(O)c2)c1
IC50 [1]: > 5000 nM

CCCCOc1ccc(/C=C(\C#N)C(=O)N[C@@H](C)c2ccccc2)cc1
inhibition at 10 µM [2]: 31%

N#C/C(=C/c1cccc(Br)n1)C(=O)NCc1cccc(CNC(=O)/C(C#N)=C\c2cccc(Br)n2)c1
inhibition [8]: inactive | inhibition [9]: inactive | inhibition [10]: inactive | IC50 [5]: 200 nM | IC50 [6]: 400 nM | IC50 [7]: 600 nM | IC50 [1]: 240 nM

C[C@H](NC(=O)/C(C#N)=C/c1ccc(/C=C(\C#N)C(=O)N[C@@H](C)c2ccccc2Cl)cc1)c1ccccc1Cl
IC50 [1]: > 5000 nM

N#C/C(=C/c1csc2ccccc12)C(=O)NCc1cccc(CNC(=O)/C(C#N)=C\c2csc3ccccc23)c1
IC50 [1]: > 5000 nM

N#C/C(=C/c1ccc2[nH]ccc2c1)C(=O)NCc1cccc(CNC(=O)/C(C#N)=C\c2ccc3[nH]ccc3c2)c1
IC50 [1]: > 5000 nM

N#C/C(=C\c1ccccc1)C(=O)N1CCC(C(c2ccccc2)c2ccccc2)CC1
inhibition at 10 µM [2]: 14%

C[C@H](NC(=O)/C(C#N)=C/c1cccc(/C=C(\C#N)C(=O)N[C@@H](C)c2ccccc2)c1)c1ccccc1
IC50 [5]: 400 nM | IC50 [6]: 600 nM | IC50 [7]: 800 nM | IC50 [1]: 400 nM | inhibition at 10 µM [2]: 100%

CCC[C@H](NC(=O)/C(C#N)=C/c1cccc(/C=C(\C#N)C(=O)N[C@@H](CCC)c2ccccc2)c1)c1ccccc1
IC50 [1]: 600 nM

N#C/C(=C/c1ccc(N2CCCCC2)cc1)C(=O)NCc1cccc(CNC(=O)/C(C#N)=C\c2ccc(N3CCCCC3)cc2)c1
IC50 [1]: > 5000 nM

C[C@H](NC(=O)/C(C#N)=C/c1ccc(-c2ccccc2)cc1)c1ccccc1
inhibition at 10 µM [2]: 49%
